Key:
[1] = Solubility of the compound in DMSO; assay type: physicochemical
20S proteasome = assay: Stimulation of human 20S proteasome using 11 amino acid FRET peptide as substrate measured every 2 mins over 1 hr by FRET assay; assay type: protein-complex assay
Outline: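 Purified human 20S core particle is incubated with an 11-residue reporter peptide carrying a FRET pair, with or without stimulator. The peptide hydrolysis rate is calculated and expressed as percent increase over the basal (unstimulated) rate. EC50 comes from concentration-response curves.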

HEK-293T [2] = assay: Cytotoxicity against HEK293T cells at 25 to 50 uM after 24 hrs by LDH assay; conditions: human
HEK-293T [3] = assay: Cytotoxicity against HEK293T cells up to 50 uM after 16 hrs by Celltiter-Glo luminescence assay; assay type: cell-based; conditions: human
Outline: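 HEK-293T cells exposed for 16 hrs to varying concentrations of stimulator before toxicity was assessed.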

[4] = target: 20S proteasome (Homo sapiens) (UniProt P49721+P20618+P28074+P28062+P28065+P28072+P25786+P25787+P25788+P25789+P28066+P60900+O14818+Q8TAA3+P40306+A5LHX3+P49720+P28070+Q99436); assay: Stimulation of human 20S proteasome at EC50 using 11 amino acid FRET peptide as substrate measured every 2 mins over 1 hr by FRET assay relative to control; assay type: protein-complex assay
Outline: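 Purified human 20S core particle incubated with an 11-residue reporter peptide carrying a FRET pair. Hydrolysis rate of the peptide is calculated with and without stimulator and expressed as percent increase over basal hydrolysis.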

CCCCCCCC/C=C\CCCCC/C=C/C(=O)O
solubility [1]: Insoluble

CCCCCC/C=C\CCCCC/C=C/C(=O)O
solubility [1]: Insoluble

CCCCCCCC/C=C\CCCCC/C=C/C(=O)Nc1ccc(O)cc1
EC50 (20S proteasome): 24 µM
Activity (HEK-293T [2]): Non-Toxic
Activity (HEK-293T [3]): Non-Toxic
Activity [4]: 500%

CCCCCCCC/C=C\CCCCCCCC(=O)Nc1ccc(O)cc1
EC50 (20S proteasome): 35 µM
Activity (HEK-293T [2]): Non-Toxic
Activity (HEK-293T [3]): Non-Toxic
Activity [4]: 400%

CCCCC/C=C\C/C=C\C/C=C\C/C=C\CCCC(=O)Nc1ccc(O)cc1
EC50 (20S proteasome): 28 µM
Activity (HEK-293T [2]): Non-Toxic
Activity (HEK-293T [3]): Toxic
Activity [4]: 1000%
